ChEMBL document CHEMBL1135766, “Synthesis of conformationally constrained analogues of linezolid: structure-activity relationship (SAR) studies on selected novel tricyclic oxazolidinones” (2002)

What was measured:
Staphylococcus aureus [1] = test: In vitro antibacterial activity against Staphylococcus aureus ATCC 49951 (S. a. 213); type: functional
In short: (§1)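 Broth microdilution MIC per NCCLS guidelines in Mueller Hinton medium. Doubling dilutions from 256 to 1 μg/mL, inoculum (1–5) × 10⁵ CFU/mL, incubated overnight in ambient air at 35 °C. MIC is the lowest concentration giving complete growth inhibition. Linezolid and vancomycin served as controls.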

Enterococcus faecalis [2] = test: In vitro antibacterial activity against Enterococcus faecalis NCTC 12201 (E. f. 153) vancomycin resistant; type: functional; in short: as §1
Staphylococcus aureus [3] = test: In vitro antibacterial activity against Staphylococcus aureus ATCC 29213 (S. a. 035); type: functional
In short: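 Broth microdilution per NCCLS guidelines in Mueller Hinton medium. Doubling dilutions 256–1 μg/mL; inoculum (1–5) × 10⁵ CFU/mL; plates incubated overnight at 35 °C in ambient air. MIC read as the lowest concentration giving complete growth inhibition. Linezolid and vancomycin served as controls.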

Enterococcus faecium = test: In vitro antibacterial activity against Enterococcus faecium ATCC 12202 (E.fm 154) vancomycin resistant
Enterococcus faecalis [4] = test: In vitro antibacterial activity against Enterococcus faecalis ATCC 29212 (E. f. 034) vancomycin sensitive; type: functional; in short: as §1
Staphylococcus aureus [5] = test: In vitro antibacterial activity against methicillin resistant Staphylococcus aureus ATCC 33591 (S. a. 019); type: functional; in short: as §1

Measured: MIC

O=C1CCC(=O)N1C[C@H]1CN(c2cc(F)c3c(c2)OC[C@@H]2CCCN32)C(=O)O1
> 32 µg/mL: Staphylococcus aureus [1] | Enterococcus faecalis [2] | Staphylococcus aureus [3] | Enterococcus faecium | Enterococcus faecalis [4] | Staphylococcus aureus [5]
